# Data from ChEMBL document CHEMBL1156763, “1,8-Naphthyridines VIII. Novel 5-aminoimidazo[1,2-a] [1,8]naphthyridine-6-carboxamide and 5-amino[1,2,4]triazolo[4,3-a] [1,8]naphthyridine-6-carboxamide derivatives showing potent analgesic or anti-inflammatory activity, respectively, and completely devoid of acute gastrolesivity” (Eur J Med Chem, 2010).
# Assays:
# Mus musculus [1] = experiment: Sedative activity in Swiss mouse assessed as inhibition of spontaneous locomotor activity at 10 mg/kg, po dose measured for every 5 mins upto 90 mins; type: functional
# Method in brief: (§1)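 Overnight-fasted mice given compound (0.5% methylcellulose) or vehicle by oral gavage, then housed singly in an activity cage. Locomotion auto-recorded in 5-min intervals for 90 min; pulses of the final 30 min scored. % inhibition versus controls; runs between 9.00 and 13.00; groups of 8–10; Student's t-test.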
# Rattus norvegicus [2] = experiment: Antiinflammatory activity against carrageenan-induced paw edema in Wistar rat assessed as inhibition of hind paw edema at 10 mg/kg, po administered 1 hr prior to carrageenan challenge measured after 3 hrs relative to control; type: functional
# Method in brief: (§2)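 Wistar rats of either sex (250–300 g), fasted overnight, gavaged with compound in 0.5% methylcellulose. 1 h later, 0.1 mL 1% carrageenan injected subcutaneously into the plantar hind paw. Paw volume read by plethysmometer right after injection and 3 h later. Control edema set as 100, % inhibition from swelling difference. Groups of 8–10; Student's t-test.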
# Mus musculus [3] = species on record: Mus musculus; experiment: animal or person; settings: Swiss, po, read-out: INH
# Rattus norvegicus [4] = experiment: Antiinflammatory activity against carrageenan-induced paw edema in Wistar rat assessed as inhibition of hind paw edema at 3.12 mg/kg, po administered 1 hr prior to carrageenan challenge measured after 3 hrs relative to control; type: functional; method in brief: as §2
# Mus musculus [5] = experiment: Analgesic activity in Swiss mouse assessed as inhibition of acetic acid-induced writhing response at 100 mg/kg, po administered 1 hr before acetic acid challenge measured for 30 mins relative to control; type: functional
# Method in brief: (§3)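 Mice of either sex (25–35 g), fasted overnight, dosed by oral gavage with test agent suspended in 0.5% methylcellulose; controls got vehicle alone. Each hind-limb full extension counted as a writhe over 30 min after the noxious agent. % inhibition from treated vs control writhing; groups of 8–10; Student's t-test. Dosing starts at 100 mg/kg, then halved stepwise.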
# Mus musculus [6] = experiment: Sedative activity in Swiss mouse assessed as inhibition of spontaneous locomotor activity at 100 mg/kg, po dose measured for every 5 mins up to 90 mins; type: organism-based; set-up: dose 100 mg/kg, route oral; method in brief: as §1
# Rattus norvegicus [7] = experiment: Acute gastrolesivity in Wistar rat assessed as appearance of gastric damage at 200 mg/kg, po after 5 hrs; type: toxicity, organism-based, Stomach; set-up: dose 200 mg/kg, route oral; settings: in vivo
# Method in brief: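 Wistar rats (250–300 g), either sex, fasted overnight; compound suspended in 0.5% methylcellulose, single oral gavage at 200 mg kg^-1 (1 mL 100 g^-1). Stomachs excised 5 h later, fixed in 2% formalin, opened along greater curvature, examined by stereomicroscope by blinded observer. Reported as number of animals with gastric damage over treated animals (eight per group).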
# Rattus norvegicus [8] = experiment: Antiinflammatory activity against carrageenan-induced paw edema in Wistar rat assessed as inhibition of hind paw edema at 1.6 mg/kg, po administered 1 hr prior to carrageenan challenge measured after 3 hrs relative to control; type: functional; method in brief: as §2
# Rattus norvegicus [9] = experiment: Antiinflammatory activity against carrageenan-induced paw edema in Wistar rat assessed as inhibition of hind paw edema at 50 mg/kg, po administered 1 hr prior to carrageenan challenge measured after 3 hrs relative to control; type: functional; method in brief: as §2
# Rattus norvegicus [10] = experiment: Antiinflammatory activity against carrageenan-induced paw edema in Wistar rat assessed as inhibition of hind paw edema at 100 mg/kg, po administered 1 hr prior to carrageenan challenge measured after 3 hrs relative to control; type: functional; method in brief: as §2
# Mus musculus [11] = experiment: Analgesic activity in Swiss mouse assessed as inhibition of acetic acid-induced writhing response at 50 mg/kg, po administered 1 hr before acetic acid challenge measured for 30 mins relative to control; type: functional; method in brief: as §3
# Rattus norvegicus [12] = experiment: Antiinflammatory activity against carrageenan-induced paw edema in Wistar rat assessed as inhibition of hind paw edema at 25 mg/kg, po administered 1 hr prior to carrageenan challenge measured after 3 hrs relative to control; type: functional; method in brief: as §2
# Rattus norvegicus [13] = experiment: Antiinflammatory activity against carrageenan-induced paw edema in Wistar rat assessed as inhibition of hind paw edema at 12.5 mg/kg, po administered 1 hr prior to carrageenan challenge measured after 3 hrs relative to control; type: functional; method in brief: as §2
# Rattus norvegicus [14] = experiment: Antiinflammatory activity against carrageenan-induced paw edema in Wistar rat assessed as inhibition of hind paw edema at 6.25 mg/kg, po administered 1 hr prior to carrageenan challenge measured after 3 hrs relative to control; type: functional; method in brief: as §2
# Mus musculus [15] = experiment: Analgesic activity in Swiss mouse assessed as inhibition of acetic acid-induced writhing response at 25 mg/kg, po administered 1 hr before acetic acid challenge measured for 30 mins relative to control; type: functional; method in brief: as §3
# Mus musculus [16] = experiment: Sedative activity in Swiss mouse assessed as inhibition of spontaneous locomotor activity at 50 mg/kg, po dose measured for every 5 mins up to 90 mins; type: organism-based; set-up: dose 50 mg/kg, route oral; method in brief: as §1
# Mus musculus [17] = experiment: Sedative activity in Swiss mouse assessed as inhibition of spontaneous locomotor activity at 12.5 mg/kg, po dose measured for every 5 mins up to 90 mins; type: organism-based; set-up: dose 12.5 mg/kg, route oral; method in brief: as §1
# Mus musculus [18] = experiment: Analgesic activity in Swiss mouse assessed as inhibition of acetic acid-induced writhing response at 12.5 mg/kg, po administered 1 hr before acetic acid challenge measured for 30 mins relative to control; type: functional; method in brief: as §3
# Mus musculus [19] = experiment: Analgesic activity in Swiss mouse assessed as inhibition of acetic acid-induced writhing response at 6.25 mg/kg, po administered 1 hr before acetic acid challenge measured for 30 mins relative to control; type: functional; method in brief: as §3
compound,measurement,setting,value
CN1C(=O)CN=C(c2ccccc2)c2cc(Cl)ccc21 [DIAZEPAM],inhibition in vivo at 10 mg/kg,Mus musculus [1],98%
COc1ccc2c(c1)c(CC(=O)O)c(C)n2C(=O)c1ccc(Cl)cc1 [INDOMETHACIN],inhibition in vivo at 10 mg/kg,Rattus norvegicus [2],51%
same,inhibition in vivo at 10 mg/kg,Mus musculus [3],84%
CCNC(=O)c1c(NCC(C)C)c2cccnc2n2c(C(C)C)nnc12,inhibition in vivo at 3.12 mg/kg,Rattus norvegicus [4],35%
same,inhibition in vivo at 100 mg/kg,Mus musculus [5],81%
same,inhibition at 100 mg/kg,Mus musculus [6],48%
same,Activity,Rattus norvegicus [7],Non-toxic
same,inhibition in vivo at 1.6 mg/kg,Rattus norvegicus [8],18%
same,inhibition in vivo at 50 mg/kg,Rattus norvegicus [9],50%
same,inhibition in vivo at 100 mg/kg,Rattus norvegicus [10],60%
same,inhibition in vivo at 50 mg/kg,Mus musculus [11],21%
same,inhibition in vivo at 25 mg/kg,Rattus norvegicus [12],47%
same,inhibition in vivo at 12.5 mg/kg,Rattus norvegicus [13],49%
same,inhibition in vivo at 6.25 mg/kg,Rattus norvegicus [14],40%
CCOc1cnc2c(C(=O)N(CC)CC)c(N3CCN(C)CC3)c3cccnc3n12,inhibition in vivo at 100 mg/kg,Mus musculus [5],97%
same,inhibition at 100 mg/kg,Mus musculus [6],60%
same,Activity,Rattus norvegicus [7],Non-toxic
same,inhibition in vivo at 25 mg/kg,Mus musculus [15],54%
same,inhibition at 50 mg/kg,Mus musculus [16],46%
same,inhibition at 12.5 mg/kg,Mus musculus [17],15%
same,inhibition in vivo at 100 mg/kg,Rattus norvegicus [10],26%
same,inhibition in vivo at 50 mg/kg,Mus musculus [11],62%
same,inhibition in vivo at 12.5 mg/kg,Mus musculus [18],48%
same,inhibition in vivo at 6.25 mg/kg,Mus musculus [19],17%
